Measurements published in ChEMBL document CHEMBL1158680, “Chemical constituents and biological activities of the fruit of Zanthoxylum integrifoliolum” (1999).

Legend:
Aorta [1] = test: Vasorelaxation activity in rat aorta assessed as inhibition of norepinephrine-induced tonic contraction at 1 ug/ml preincubated for 15 mins relative to control; type: functional; set-up: scale not given: the % may be the effect or the level left
In short: (§1)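 Rat aorta was preincubated with test sample or 0.1% DMSO vehicle at 37 °C for 15 min. Contraction was then evoked with high K+ (80 mM) or norepinephrine (3 μM). Response is expressed as percent of control contraction, mean ± SEM, n = 3.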

Aorta [2] = test: Vasorelaxation activity in rat aorta assessed as inhibition of norepinephrine-induced phasic contraction at 1 ug/ml preincubated for 15 mins relative to control; type: functional; set-up: scale not given: the % may be the effect or the level left; in short: as §1

COc1cc2nc(N3CCN(C(=O)c4ccco4)CC3)nc(N)c2cc1OC [PRAZOSIN]
Activity (Aorta [1]): 0% | Activity (Aorta [2]): 0%
